The values that follow come from ChEMBL document CHEMBL1154321, “Benzoxazole piperidines as selective and potent somatostatin receptor subtype 5 antagonists” (Bioorg Med Chem Lett, 2009).

Data set [1] deals with Somatostatin receptor type 4 (Homo sapiens, UniProt P31391). The data set is described as follows: Displacement of SST14 from human recombinant SST4 receptor. The method in brief: (§1)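 Membranes prepared by sonication from cells expressing the SST receptor subtype, incubated with radiolabeled 11-Tyr SST-14 tracer and test compound at varying concentrations; non-labeled SST-14 defined non-specific binding. Incubation stopped by glass-fiber filtration, bound radioactivity counted; IC50 for half-maximal binding inhibition estimated and Ki derived.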

Data set [2] addresses Somatostatin receptor type 2 (Homo sapiens, UniProt P30874). Nature of the data set: Displacement of SST14 from human recombinant SST2 receptor. The method in brief:
as §1

Data set [3] addresses Somatostatin receptor type 3 (Homo sapiens, UniProt P32745). Nature of the data set: Displacement of SST14 from human recombinant SST3 receptor. The method in brief: as §1
In data set [4] the target is Somatostatin receptor type 5 (Homo sapiens, UniProt P35346). The data set is described as follows: Displacement of SST14 from human recombinant SST5 receptor expressed in CHO cells by radioligand binding assay. Format: cell-based. The method in brief: as §1
Data set [5] is described as follows: Solubility in phosphate buffer at pH 6.5 by lyophilization solubility assay. Format: physicochemical. The method in brief:
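Lyophilized DMSO stock solutions redissolved in 50 mM phosphate buffer, pH 6.5; solubility read spectrophotometrically.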

Data set [6] can be described thus: Octanol-TAPSO partition coefficient, log D at pH 7.4 by spectrophotometry. The settings on record: octanol/TAPSO buffer. Format: physicochemical. The method in brief:
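Spectrophotometric log D in 1-octanol/50 mM TAPSO buffer, pH 7.4, containing 5% (v/v) DMSO.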

Data set [7] can be described thus: Dissociation constant, pKa by spectrophotometry. It counts as physicochemical.
The next data set has as its target Histamine H1 receptor (Homo sapiens, UniProt P35367). Nature of the data set: Binding affinity to human histamine H1 receptor.
For a further data set, the species on record is Homo sapiens. The data set is described as follows: Selectivity ratio of Ki for human histamine H1 receptor to Ki for human SST5 receptor.
Data set [8] is described as follows: sPermeability by PAMPA. It counts as ADME. The settings on record: read-out: permeability. The method in brief:
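Parallel artificial membrane permeation; Pe categorized as low (<0.1), medium (0.1–1.0) or high (>1.0).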
Background: In PAMPA a lipid-coated filter parts donor from acceptor wells.

Molecules are shown by their SMILES. In brackets after ≈: the same amount, converted by molar mass.

Somatostatin receptor type 5, sequence (P35346 whole entry): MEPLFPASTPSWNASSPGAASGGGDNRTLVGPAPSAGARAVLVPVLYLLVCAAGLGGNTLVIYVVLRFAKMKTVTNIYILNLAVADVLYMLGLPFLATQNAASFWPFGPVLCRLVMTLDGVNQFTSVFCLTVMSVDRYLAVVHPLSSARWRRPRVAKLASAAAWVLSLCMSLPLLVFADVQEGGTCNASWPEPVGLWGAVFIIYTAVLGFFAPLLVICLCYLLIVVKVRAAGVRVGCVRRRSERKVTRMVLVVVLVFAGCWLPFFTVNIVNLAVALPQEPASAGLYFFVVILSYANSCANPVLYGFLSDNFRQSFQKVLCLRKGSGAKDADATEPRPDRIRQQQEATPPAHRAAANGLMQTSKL
Somatostatin receptor type 3, sequence (P32745 whole entry): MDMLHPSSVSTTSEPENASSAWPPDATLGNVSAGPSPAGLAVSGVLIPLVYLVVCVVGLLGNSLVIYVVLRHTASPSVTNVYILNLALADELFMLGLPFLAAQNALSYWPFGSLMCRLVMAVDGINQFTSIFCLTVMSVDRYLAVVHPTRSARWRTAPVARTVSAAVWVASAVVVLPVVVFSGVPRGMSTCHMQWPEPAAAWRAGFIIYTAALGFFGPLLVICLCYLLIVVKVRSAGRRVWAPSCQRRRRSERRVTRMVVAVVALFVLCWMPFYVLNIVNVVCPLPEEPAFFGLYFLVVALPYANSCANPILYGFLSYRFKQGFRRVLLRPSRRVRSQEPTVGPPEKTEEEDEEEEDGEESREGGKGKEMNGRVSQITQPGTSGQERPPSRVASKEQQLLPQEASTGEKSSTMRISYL
Somatostatin receptor type 4, sequence (P31391 whole entry): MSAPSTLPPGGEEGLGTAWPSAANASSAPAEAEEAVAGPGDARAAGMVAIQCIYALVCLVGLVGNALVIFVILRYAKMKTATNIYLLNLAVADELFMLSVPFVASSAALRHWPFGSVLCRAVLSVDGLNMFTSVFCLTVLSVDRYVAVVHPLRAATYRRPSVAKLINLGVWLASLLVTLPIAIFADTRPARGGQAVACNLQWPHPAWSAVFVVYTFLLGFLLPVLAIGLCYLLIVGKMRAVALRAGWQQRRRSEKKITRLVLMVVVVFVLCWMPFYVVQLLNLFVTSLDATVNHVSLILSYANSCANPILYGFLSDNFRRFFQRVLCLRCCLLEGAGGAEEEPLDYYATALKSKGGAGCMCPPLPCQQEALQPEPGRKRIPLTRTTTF
Somatostatin receptor type 2, sequence (P30874 whole entry): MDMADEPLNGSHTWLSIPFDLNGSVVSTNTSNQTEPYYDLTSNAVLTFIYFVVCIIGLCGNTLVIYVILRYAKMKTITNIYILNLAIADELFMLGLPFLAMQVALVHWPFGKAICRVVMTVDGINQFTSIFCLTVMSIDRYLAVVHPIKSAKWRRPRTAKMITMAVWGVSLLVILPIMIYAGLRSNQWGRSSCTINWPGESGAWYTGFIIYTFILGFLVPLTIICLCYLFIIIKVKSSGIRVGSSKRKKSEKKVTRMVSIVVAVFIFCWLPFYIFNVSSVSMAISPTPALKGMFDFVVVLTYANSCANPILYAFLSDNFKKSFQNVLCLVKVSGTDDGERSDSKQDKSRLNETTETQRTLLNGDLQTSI
Histamine H1 receptor, sequence (P35367 whole entry): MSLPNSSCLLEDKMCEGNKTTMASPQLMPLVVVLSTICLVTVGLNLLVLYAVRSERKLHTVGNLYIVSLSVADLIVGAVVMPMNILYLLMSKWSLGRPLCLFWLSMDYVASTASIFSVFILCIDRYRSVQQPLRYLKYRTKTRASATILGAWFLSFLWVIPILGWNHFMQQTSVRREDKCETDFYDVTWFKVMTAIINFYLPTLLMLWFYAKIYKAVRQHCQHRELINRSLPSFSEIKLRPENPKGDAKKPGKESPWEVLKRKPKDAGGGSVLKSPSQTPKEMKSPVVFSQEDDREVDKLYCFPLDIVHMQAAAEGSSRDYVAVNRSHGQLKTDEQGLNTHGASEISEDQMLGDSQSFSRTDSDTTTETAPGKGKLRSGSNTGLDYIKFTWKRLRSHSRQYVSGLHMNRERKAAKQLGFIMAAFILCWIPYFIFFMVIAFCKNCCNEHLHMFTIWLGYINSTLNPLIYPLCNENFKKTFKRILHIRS

As for `COc1ccc(CN2CCC(Nc3nc4ccccc4o3)CC2)cc1OC`, the Ki in data set [1] is over 10 µM; in data set [2] it was over 10 µM; in data set [3] it was over 10 µM; in data set [4], 0.472 µM.

In the case of `CCOc1cc(NC2CCC(NCc3nc4ccccc4s3)CC2)ccc1OC` (stereo not drawn), the Ki is over 10 µM in data set [1], over 10 µM in [2], over 10 µM in data set [3] and over 1 µM in data set [4].

`CCOc1cc(CN2CCC(Nc3nc4ccccc4o3)CC2)ccc1OC(C)C`: the Ki in [1] is over 10 µM; in data set [2], over 10 µM; in [3], over 10 µM; in data set [4], over 1 µM.

Consider `CCOc1cc(CN2CCC(Nc3nc4ccccc4o3)CC2)ccc1OC1CC1`, for which the Ki in data set [1] is over 10 µM; in data set [2], over 10 µM; in [3], over 10 µM; in data set [4], 0.537 µM.

For `CC(C)Oc1cc(CN2CCC(Nc3nc4ccccc4o3)CC2)cc(OC(C)C)c1`, the Ki is over 10 µM in data set [1], over 10 µM in data set [2], over 10 µM in data set [3] and 0.031 µM in data set [4].

With `COc1ccc(CCN2CCC(Nc3nc4ccccc4n3Cc3ccc(F)cc3)CC2)cc1` [ASTEMIZOLE], the Ki in data set [1], in [2] and in data set [3] was over 10 µM throughout.

On to `CCOc1cc(CN2CCC(Nc3nc4cccnc4s3)CC2)ccc1OC`, for which the Ki in data set [1] is over 10 µM; in [2], over 10 µM; in data set [3] it was over 10 µM; in [4], 0.309 µM.

Regarding `CCOc1cc(NCc2cccc(Nc3nc4ccccc4s3)c2)ccc1OC`, the Ki is over 10 µM in data set [1], over 10 µM in data set [2], over 10 µM in [3] and over 1 µM in data set [4].

In the case of `CCOc1cc(CN2CCC(Nc3nc4ccccc4o3)CC2)c(F)c(OCC)c1`, the Ki in [1] is over 10 µM; in [2], over 10 µM; in data set [3], over 10 µM; in data set [4], over 1 µM.

With `CCNc1cc(CN2CCC(Nc3nc4ccccc4o3)CC2)ccc1OC`, the Ki was over 10 µM in [1], over 10 µM in [2], over 10 µM in [3] and 0.371 µM in [4].

`CCOc1cc(CN2CCC(Nc3nc4cccnc4o3)CC2)ccc1OC`: the Ki in [1] is over 10 µM; in [2] it was over 10 µM; in [3], over 10 µM; in data set [4], 0.633 µM.

In the case of `COc1ccc(CN2CCC(Nc3nc4ccccc4o3)CC2)cc1OC1CCCC1`, the Ki in [1], in data set [2] and in data set [3] was over 10 µM throughout.

As for `CCOc1cc(CN2CCC(Nc3nc4ccccc4o3)CC2)ccc1F`, the Ki was over 10 µM in data set [1], over 10 µM in [2], over 10 µM in data set [3] and 0.826 µM at Histamine H1 receptor. For the same compound, the solubility in data set [5] was over 452 µg/mL. Further, the logD in data set [6] is 3.63. In data set [7], this compound showed a pKa of 7.79. The Ratio Ki in the data set listed under Homo sapiens is 4.3. Further, the Papp in data set [8] was determined as 4.33 ×10⁻⁶ cm/s.

On to `CCOc1cc(CN2CCC(Nc3nc4cc(Cl)c(S(N)(=O)=O)cc4o3)CC2)cc(OCC)c1F`, for which the Ki in [1] was over 10 µM; in data set [2], over 10 µM; in [3], over 10 µM; in data set [4], 0.252 µM. In data set [5], this compound came in with a solubility of 32 µg/mL (≈ 60.7 µM). Also, in data set [6], the logD was 2.78. The compound further registered a pKa in data set [7] of 7.61. Moreover, the Papp in data set [8] is 2.45 ×10⁻⁶ cm/s.

Take `CCOc1cc(CN2CCC(C(=O)Nc3nc4ccccc4s3)CC2)ccc1OC`: the Ki in [1] was over 10 µM; in [2], over 10 µM; in [3] it was over 10 µM; in data set [4] it was over 1 µM.

For the compound `CCOc1cc(CN2CCC(Nc3nc4cc(S(=O)(=O)N(C)C)ccc4o3)CC2)ccc1OC`, the Ki was over 10 µM in data set [1], over 10 µM in [2], over 10 µM in data set [3] and 0.226 µM in [4].

With `CCOc1cc(CN2CCC(Nc3nc4ccccc4o3)CC2)cc(OCC)c1F`, the Ki was over 10 µM in data set [1], over 10 µM in [2], over 10 µM in data set [3] and 0.178 µM in data set [4].

On to `COc1ccc(CN2CCC(Nc3nc4ccccc4o3)CC2)cc1OCCF`, for which the Ki was over 10 µM in data set [1], over 10 µM in data set [2], over 10 µM in [3] and 0.487 µM in data set [4].

Turning to `CCOc1cc(CN2CCC(Nc3nc4cc(Cl)ccc4o3)CC2)ccc1OC`, the Ki in data set [1] was over 10 µM; in [2] it was over 10 µM; in [3], over 10 µM; in data set [4], 0.194 µM.

Take `COc1ccc(CN2CCC(Nc3nc4ccccc4o3)CC2)cc1OCC(C)C`: the Ki in data set [1], in data set [2] and in [3] was over 10 µM in each case.

As to `CCOc1cc(NC2CCN(c3nc4ccccc4s3)CC2)ccc1OC`, the Ki in data set [1] was over 10 µM; in data set [2] it was over 10 µM; in [3] it was over 10 µM; in data set [4] it was over 1 µM.

Consider `CCOc1cc(CN2CCC(Nc3nc4ccccc4o3)CC2)ccc1C`, for which the Ki in data set [1], in data set [2] and in data set [3] was over 10 µM throughout.

On to `CCOc1cc(CN2CCC(Nc3nc4cc(S(=O)(=O)N(C)C)ccc4o3)CC2)cc(OCC)c1-n1cccc1`, for which the Ki in data set [1] is over 10 µM; in data set [2] it was over 10 µM; in [3], over 10 µM; in data set [4] it was 0.052 µM; at Histamine H1 receptor it was 5 µM. Moreover, the concentration in solution in data set [5] (solubility) was 22 µg/mL (≈ 38.8 µM). Also, in [6], the logD is 2.89. Also, the Ratio Ki in the data set listed under Homo sapiens turned out to be 96. Also, in data set [8], the Papp turned out to be 1.31 ×10⁻⁶ cm/s.

Consider `CCOc1cc(N2CCN(C(=O)Nc3nc4ccccc4s3)CC2)ccc1OC`, for which the Ki in data set [1] is over 10 µM; in [2], over 10 µM; in data set [3], over 10 µM; in data set [4], over 1 µM.

On to `CCOc1cc(CN2CCC(Nc3nc4ccccc4[nH]3)CC2)ccc1OC`, for which the Ki in data set [1] is over 10 µM; in data set [2], over 10 µM; in data set [3], over 10 µM; in data set [4], over 1 µM.

Turning to `CCOc1cc(CN2CCC(Nc3nc4ccccc4o3)CC2)ccc1O`, the Ki in data set [1], in data set [2] and in data set [3] was over 10 µM throughout.

Regarding `CCOC(=O)c1c(OCC)cc(CN2CCC(Nc3nc4ccccc4o3)CC2)cc1OCC`, the Ki is over 10 µM in [1], over 10 µM in [2], over 10 µM in data set [3] and 0.156 µM in [4].

`CCOc1cc(CN2CCC(Nc3nc4cc(NC(C)=O)ccc4o3)CC2)ccc1OC`: the Ki was over 10 µM in data set [1], over 10 µM in data set [2], over 10 µM in [3] and 0.357 µM in [4].

With `CCOc1cc(CN2CCC(Nc3nc4ccc(Cl)cc4s3)CC2)ccc1OC`, the Ki in [1] was over 10 µM; in data set [2], over 10 µM; in data set [3], over 10 µM; in [4] it was 0.361 µM.

Turning to `CCOc1cc(CN2CCC(Nc3nc4ccccc4o3)CC2)c(F)cc1OCCO`, the Ki in [1] is over 10 µM; in data set [2], over 10 µM; in [3] it was over 10 µM; in data set [4] it was over 1 µM.

Take `CCOc1cc(CN2CCC(Nc3nc4ccncc4o3)CC2)ccc1OC`: the Ki was over 10 µM in [1], over 10 µM in [2], over 10 µM in [3] and 0.72 µM in [4].

In the case of `CCOc1cc(CN2CCC(Nc3nc4cc(OC(F)(F)F)ccc4o3)CC2)ccc1OC`, the Ki is over 10 µM in [1], over 10 µM in data set [2], over 10 µM in [3] and 0.354 µM in [4].

Regarding `CCCOc1cc(CN2CCC(Nc3nc4ccccc4o3)CC2)ccc1OC`, the Ki in data set [1], in data set [2] and in [3] was over 10 µM in each case.

With `CCOc1cc(CN2CCC(Nc3nc4ncccc4o3)CC2)ccc1OC`, the Ki is over 10 µM in [1], over 10 µM in [2], over 10 µM in data set [3] and over 1 µM in [4].

In the case of `CCOc1cc(CN2CCC(Nc3nc4ccccc4o3)CC2)cc(OCC)c1N`, the Ki in [1] is over 10 µM; in data set [2], over 10 µM; in data set [3], over 10 µM; in [4], 0.033 µM.

Regarding `CCOc1cc(CN2CCC(Nc3nc4cc([N+](=O)[O-])ccc4o3)CC2)ccc1OC`, the Ki in data set [1] is over 10 µM; in data set [2] it was over 10 µM; in [3], over 10 µM; in data set [4], 0.252 µM.

`CCOc1cc(CN2CCC(Nc3nc4ccccc4o3)CC2)ccc1C(F)(F)F`: the Ki in [1] is over 10 µM; in data set [2] it was over 10 µM; in data set [3] it was over 10 µM; in data set [4], 0.524 µM.

With `CCOc1cc(CN2CCC(Nc3nc4ccccc4s3)CC2)ccc1OC`, the Ki is over 10 µM in data set [1], over 10 µM in [2], over 10 µM in data set [3] and 0.33 µM in [4].

On to `CCOc1cc(CN2CCC(Nc3nc4ccccc4o3)CC2)cnc1OC`, for which the Ki in data set [1] is over 10 µM; in data set [2], over 10 µM; in [3], over 10 µM; in data set [4] it was over 1 µM.

Take `CCOc1cc(NC2CCC(Nc3nc4ccccc4s3)CC2)ccc1OC` (stereo not drawn): the Ki was over 10 µM in data set [1], over 10 µM in [2], over 10 µM in data set [3] and over 1 µM in data set [4].

By Ki is commonly meant the equilibrium dissociation constant of an inhibitor or competing ligand from its target. The term solubility denotes the dissolved amount per volume that the medium holds. The low end stands for little dissolved substance, the high end for much dissolved substance. A word on the logD: it is lipophilicity at a set pH, counting ionised and neutral species. A high value points to higher lipophilicity. Usually pKa stands for the pH at which an ionisable group is half protonated. A lower pKa goes with a stronger acid or weaker base.
